Here are results for 13 compounds from publication PMC7111758 (Tetrahedron, 2019).

One data set deals with HEL cells. The data set is described as follows: Cytotoxicity, microscopically detectable alteration of cell morphology. In kind it is cell-based, human. Conditions: for Cytotoxicity MCC (minimum cytotoxic concentration): microscopically detectable alteration of cell morphology.
In data set [1] the test system is human cytomegalovirus (HCMV) strain Davis. The data set is described as follows: Antiviral assay, virus-induced cytopathic effect in HEL cells, HCMV Davis. The data set is classed as cell-based. Conditions: Human betaherpesvirus 5, HEL, read-out: Antiviral activity - EC50 HCMV Davis. On the technique in general: Damage to the host cells serves as the signal in cytopathic effect assays.

The next data set deals with adenovirus-2. Briefly: Antiviral assay, virus-induced cytopathic effect, adenovirus-2. The data set is classed as cell-based. The conditions noted are these: for EC50: Human mastadenovirus C, read-out: Antiviral activity - EC50 Adeno-2.
In data set [2] the test system is herpes simplex virus type 2 (HSV-2) strain G. Briefly: Antiviral assay, virus-induced cytopathic effect in HEL cells, HSV-2 G. The conditions noted are these: Human alphaherpesvirus 2, HEL, read-out: Antiviral activity - EC50 HSV-2 G (TK+). The data set is classed as cell-based.
In data set [3] the test system is varicella-zoster virus (VZV) strain Oka (TK+). Briefly: microbe, parasite or virus in culture. The conditions noted are these: Human alphaherpesvirus 3, HEL, read-out: Antiviral activity - EC50 VZV Oka (TK+). In kind it is cell-based.
The next data set has as its system vaccinia virus (VACV). Briefly: microbe, parasite or virus in culture. The data set is classed as cell-based. The conditions noted are these: for EC50: Orthopoxvirus vaccinia, HEL, read-out: Antiviral activity - EC50 VACV.
The subject of data set [4] is human cytomegalovirus (HCMV) strain AD-169. The data set is described as follows: Antiviral assay, virus-induced cytopathic effect in HEL cells, HCMV AD-169. The data set is classed as cell-based. The conditions noted are these: HCMV replication; compared with reference drug ganciclovir.
Data set [5] in a line: Cytostatic activity, inhibition of HEL cell growth. Conditions: human, HEL cells. The data set is classed as cell-based. The method in brief:
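HEL cells seeded at 5 × 10^3 cells/well, allowed to proliferate 24 h, then given medium with different concentrations of test compound. After three days at 37 °C, cell number counted with a Coulter counter. CC50 is the concentration reducing proliferation by 50% relative to untreated control cell counts.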

Where only a bound is given, the exact number is not on record here.

What is called EC50 is the concentration giving half of the maximal effect. Usually CC50 stands for the concentration at which the toxic effect on the cells reaches its halfway point. The low end stands for harm at low concentration, the high end for better tolerance by the cells.

As for `CC(=O)O.NC1=NC(=O)N(CC(O)C(F)(F)F)CN1` (centres unmarked) [compound 23, 6-Amino-4-oxo-3-(3,3,3-trifluoro-2-hydroxypropyl)-1,2,3,4-tetrahydro-1,3,5-triazin-1-ium acetate], in the data set with HEL cells, the “Cytotoxicity MCC (minimum cytotoxic concentration)” value (shortened to “Cytotoxicity MCC”) is greater than 100 µM. Also, the EC50 (in data set [1]; with adenovirus-2; in data set [2]; in data set [3]; with vaccinia virus (VACV)) was greater than 100 µM each time.
Turning to `CC(C)OP(=O)(CO[C@H](CF)Cn1cnc(N)nc1=O)OC(C)C` [8a, Diisopropyl (S)-{[(1-(4-amino-2-oxo-1,3,5-triazin-1(2H)-yl)-3-fluoropropan-2-yl)oxy]methyl}phosphonate], in the data set on HEL cells, the “Cytotoxicity MCC” value was greater than 100 µM. The “cytotoxicity for HEL cells” value with HEL cells (no cytotoxicity up to the highest concentration tested) is greater than 100 µM. The EC50 in data set [1] was 7.9 ± 5.5 µM; with adenovirus-2 it was greater than 100 µM; in data set [2] it was 17.5 ± 10.6 µM; in data set [3], 11.7 ± 4 µM; in the data set with vaccinia virus (VACV), greater than 100 µM. In addition, the activity against adenoviruses result in the data set with adenovirus-2 (in words) was “inactive”. Besides, the “EC50 against HCMV relative to ganciclovir” value in data set [4] is listed as “about three times higher”. The CC50 at 3 days in data set [5] is greater than 100 µM. Besides, the “activity against vaccinia virus (poxvirus)” value in the data set on vaccinia virus (VACV) is “inactive”.
As for `NC1=NC(=O)N(C[C@@H](CF)OCP(=O)(O)O)CN1` [compound 13, (S)-1-[3-Fluoro-2-(phosphonomethoxy)propyl]-5,6-dihydro-5-azacytosine], the “Cytotoxicity MCC” value in the data set on HEL cells was greater than 100 µM. For the same compound, the half-maximal effective concentration (EC50) (in data set [1]; in the data set on adenovirus-2; in data set [2]; in data set [3]; with vaccinia virus (VACV)) was greater than 100 µM in each case.
Turning to `CCOC(=O)C(C)NP(=O)(COC(CF)CN1CN2C=C(c3ccc(OC)cc3)NC2=NC1=O)NC(C)C(=O)OCC` (centres unmarked) [19c, Diethyl 2,2'-(((((1-fluoro-3-(7-(4-methoxyphenyl)-2-oxo-2,8-dihydroimidazo[1,2-a][1,3,5]triazin-3(4H)-yl)propan-2-yl)oxy)methyl)phosphoryl)bis(azanediyl))-dipropionate], the “Cytotoxicity MCC” value with HEL cells was greater than 100 µM. In addition, the EC50 (in data set [1]; in the data set with adenovirus-2; in data set [2]; in data set [3]; in the data set on vaccinia virus (VACV)) was greater than 100 µM each time.
Take `CCOC(=O)C(C)NP(=O)(COC(CF)CN1CN2C=C(c3ccccc3)NC2=NC1=O)NC(C)C(=O)OCC` (centres unmarked) [19a, Diethyl 2,2'-(((((1-fluoro-3-(2-oxo-7-phenyl-2,8-dihydroimidazo[1,2-a][1,3,5]triazin-3(4H)-yl)propan-2-yl)oxy)methyl)phosphoryl)bis(azanediyl))-dipropionate]: the “Cytotoxicity MCC” value with HEL cells was greater than 100 µM. The EC50 (in data set [1]; in the data set on adenovirus-2; in data set [2]; in data set [3]; in the data set with vaccinia virus (VACV)) was greater than 100 µM throughout.
As for `Nc1nc2c(ncn2COCCO)c(=O)[nH]1` [ACV, acyclovir, reference compound], the “Cytotoxicity MCC” value in the data set on HEL cells was greater than 440 µM. The cytotoxic concentration (CC50) at 3 days in data set [5] is greater than 440 µM. The EC50 in data set [2] was 0.21 ± 0.12 µM; in the data set on vaccinia virus (VACV), greater than 250 µM.
Turning to `Nc1ncn(C[C@@H](CF)OCP(=O)(O)O)c(=O)n1` [compound 9, (S)-{[1-(4-Amino-2-oxo-1,3,5-triazin-1(2H)-yl)-3-fluoropropan-2-yl]oxymethyl}phosphonic acid], the “Cytotoxicity MCC” value in the data set on HEL cells was greater than 100 µM. For the same compound, the EC50 (in data set [1]; with adenovirus-2; in data set [2]; in data set [3]; with vaccinia virus (VACV)) was greater than 100 µM each time.
`Nc1ncn(CC(O)C(F)(F)F)c(=O)n1` (centres unmarked) [compound 22, 4-Amino-1-(3,3,3-trifluoro-2-hydroxypropyl)-1,3,5-triazin-2(1H)-one]: the “Cytotoxicity MCC” value with HEL cells is greater than 446 µM. Further, the half-maximal effective concentration (EC50) in data set [1] is 200 ± 17.8 µM; with adenovirus-2 it was 268 ± 178 µM; in data set [2] it was 230 ± 29 µM; in data set [3] it was 40.6 ± 11.7 µM; with vaccinia virus (VACV), greater than 446 µM. Further, the 50% cytotoxic concentration (CC50) at 3 days in data set [5] was greater than 446 µM.
In the case of `O=c1[nH]c(=O)n([C@H]2C[C@H](O)[C@@H](CO)O2)cc1/C=C/Br` [BVDU, brivudine, reference compound], the “Cytotoxicity MCC” value in the data set on HEL cells is greater than 300 µM. This compound also gave a CC50 at 3 days in data set [5] greater than 300 µM. In addition, the 50% effective concentration (EC50) in data set [2] amounted to 123 ± 26 µM; in data set [3] it was 0.023 ± 0.021 µM; with vaccinia virus (VACV) it was 11.3 ± 6.4 µM.
For the compound `Nc1ncn(CC(OCP(=O)(O)O)C(F)(F)F)c(=O)n1` (centres unmarked) [compound 25, {[(3-(4-Amino-2-oxo-1,3,5-triazin-1(2H)-yl)-1,1,1-trifluoropropan-2-yl)oxy]methyl}phosphonic acid], the “Cytotoxicity MCC” value in the data set on HEL cells is greater than 100 µM. The EC50 (in data set [1]; in the data set on adenovirus-2; in data set [2]; in data set [3]; with vaccinia virus (VACV)) was greater than 100 µM throughout.
For the compound `CCOC(=O)C(C)NP(=O)(COC(CF)CN1CN2C=C(c3ccc([N+](=O)[O-])cc3)NC2=NC1=O)NC(C)C(=O)OCC` (centres unmarked) [19b, Diethyl 2,2'-(((((1-fluoro-3-(7-(4-nitrophenyl)-2-oxo-2,8-dihydroimidazo[1,2-a][1,3,5]triazin-3(4H)-yl)propan-2-yl)oxy)methyl)phosphoryl)bis(azanediyl))-dipropionate], the “Cytotoxicity MCC” value in the data set with HEL cells is greater than 100 µM. Besides, the concentration giving a half-maximal response (EC50) (in data set [1]; with adenovirus-2; in data set [2]; in data set [3]; in the data set with vaccinia virus (VACV)) was greater than 100 µM each time.
Regarding `Nc1nc(O)c2ncn(COC(CO)CO)c2n1` [GCV, ganciclovir, reference compound], the “Cytotoxicity MCC” value with HEL cells was greater than 350 µM. The results for the EC50 (in data set [1]; in data set [2]; with vaccinia virus (VACV)) were 3 ± 2.7 µM, 0.03 µM and greater than 100 µM, respectively. Besides, the cytotoxic concentration (CC50) at 3 days in data set [5] is greater than 350 µM.
As for `Nc1ccn(C[C@@H](CO)OCP(=O)(O)O)c(=O)n1` [CDV, cidofovir, reference compound], the “Cytotoxicity MCC” value with HEL cells was greater than 300 µM. For the same compound, the EC50 in data set [1] was found to be 0.73 ± 0.31 µM; with adenovirus-2, 8.3 ± 2.1 µM; in data set [2], 1.3 ± 0.4 µM; in the data set with vaccinia virus (VACV) it was 26 ± 12 µM. The CC50 at 3 days in data set [5] was greater than 300 µM.
